Experimental data reported in ChEMBL document CHEMBL4371072, “Structure-Activity Relationship Studies and Plasmodium Life Cycle Profiling Identifies Pan-Active N-Aryl-3-trifluoromethyl Pyrido[1,2- a]benzimidazoles Which Are Efficacious in an in Vivo Mouse Model of Malaria” (J Med Chem, 2019).
pIC50: −log10 of the molar value. Blank lines part the entries; values can stand above or below the molecule they belong to.

How the values were obtained:
[1] = system: Plasmodium falciparum; assay: (§1) Antiplasmodial activity against chloroquine-sensitive asexual blood stage of Plasmodium falciparum NF54 infected in human RBC assessed as reduction in [3H]hypoxanthine incorporation preincubated for 48 hrs followed by [3H]hypoxanthine addition measured after 24 hrs by liquid scintillation counting method; type: functional, organism-based
In short: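 Asexual blood-stage P. falciparum NF54 assay, run as a modified [3H]-hypoxanthine incorporation assay. Values are the mean of n ≥ 2 assays; determinations differing more than 3-fold were excluded. Chloroquine and artesunate served as controls.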

[2] = system: Hemozoin; assay: Inhibition of beta hematin formation after 5 hrs by NP40 detergent-based assay
[3] = system: Plasmodium falciparum; assay: as §1, with “chloroquine-resistant” for “chloroquine-sensitive”, “K1” for “NF54”; type: functional, organism-based
In short: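 Asexual blood-stage P. falciparum K1 (multidrug resistant) screened by modified [3H]-hypoxanthine incorporation assay; IC50 as mean of n ≥ 2 assays, replicates differing above 3-fold excluded; chloroquine and artesunate controls.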

[4] = Resistance index, ratio of IC50 for chloroquine-resistant asexual blood stage of Plasmodium falciparum K1 infected in human RBC to IC50 for chloroquine-sensitive asexual blood stage of Plasmodium falciparum NF54 infected in human RBC; type: functional
[5] = system: CHO; assay: Cytotoxicity against CHO cells after 48 hrs by MTT assay; type: cell-based; details: Cricetulus griseus
[6] = Selectivity index, ratio of IC50 for CHO cells to IC50 for chloroquine-sensitive asexual blood stage of Plasmodium falciparum NF54 infected in human RBC; type: toxicity; details: Chinese hamster, read-out: Ratio IC50
In short: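 Selectivity index taken as the ratio of the CHO-cell IC50 to the P. falciparum NF54 IC50.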

[7] = system: Plasmodium falciparum; assay: Antiplasmodial activity against chloroquine-sensitive final late stage of Plasmodium falciparum NF54-Mal8p1.16-GFP-Luc gametocytes after 24 hrs by BacTiter-Glo assay; type: functional, organism-based; details: NF54, 24 h
In short: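 Late-stage PfNF54 gametocytes produced in vitro; gametocytocidal IC50 via luciferase reporter and ATP bioluminescence platforms; n=3 independent biological replicates in technical triplicates, ± S.E.M.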

[8] = Metabolic stability in Balb/c mouse liver microsomes assessed as parent compound remaining at 0.1 uM after 30 mins in presence of NADPH by LC-MS/MS analysis; details: liver microsomes
[9] = Half life in Balb/c mouse liver microsomes at 0.1 uM in presence of NADPH by LC-MS/MS analysis; details: liver microsomes
[10] = Metabolic stability in human liver microsomes assessed as parent compound remaining at 0.1 uM after 30 mins in presence of NADPH by LC-MS/MS analysis; details: liver microsomes
[11] = Half life in human liver microsomes at 0.1 uM in presence of NADPH by LC-MS/MS analysis; details: liver microsomes
[12] = system: Plasmodium berghei; assay: Antimalarial activity against liver stage form of luciferase transfected Plasmodium berghei sporozoites infected in human HuH7 cells preincubated with host cells for 1 hr followed by plasmodial infection and measured after 48 hrs by bioluminescence method; type: functional, organism-based; details: Huh-7

pIC50 [1]: < 5.63
Compound: CS(=O)(=O)c1ccc(Nc2cc(C(F)(F)F)c(C#N)c3nc4ccccc4n23)cc1

pIC50 [1]: < 5.57
Compound: N#Cc1c(C(F)(F)F)cc(NCc2cccnc2)n2c1nc1ccccc12

pIC50 [1]: 4.90
Compound: CS(=O)(=O)c1ccc(CNc2cc(C(F)(F)F)c(C#N)c3nc4ccccc4n23)cc1

pIC50 [1]: < 5.60
Compound: N#Cc1c(C(F)(F)F)cc(Nc2ccnc(F)c2)n2c1nc1ccccc12

pIC50 [1]: 5.21
Compound: N#Cc1c(C(F)(F)F)cc(NCc2ccccc2)n2c1nc1ccccc12

pIC50 [1]: < 5.55
Compound: N#Cc1c(C(F)(F)F)cc(Nc2ccccc2)n2c1nc1ccccc12

pIC50 [1]: 5.25
Compound: CN(C)c1ccc(Nc2cc(C(F)(F)F)c(C#N)c3nc4ccccc4n23)cc1

pIC50 [1]: 6.00
Compound: CC(C)c1ccc(Nc2cc(C(F)(F)F)c(C#N)c3nc4ccccc4n23)cc1

pIC50 [1]: < 5.57
Compound: CN(Cc1ccccn1)c1cc(C(F)(F)F)c(C#N)c2nc3ccccc3n12

pIC50 [1]: 4.99
Compound: N#Cc1c(C(F)(F)F)cc(NCc2ccc(S(N)(=O)=O)cc2)n2c1nc1ccccc12

pIC50 [1]: < 5.63
Compound: CNC(=O)c1ccc(CNc2cc(C(F)(F)F)c(C#N)c3nc4ccccc4n23)cc1

pIC50 [1]: < 5.55
Compound: Cc1csc(Nc2cc(C(F)(F)F)c(C#N)c3nc4ccccc4n23)n1

pIC50 [1]: 5.59
Compound: N#Cc1c(C(F)(F)F)cc(NCc2cnccn2)n2c1nc1ccccc12

pIC50 [1]: < 5.57
Compound: N#Cc1c(C(F)(F)F)cc(NCc2ccncc2)n2c1nc1ccccc12

pIC50 [1]: 5.83
Compound: Cc1ccc(CNc2cc(C(F)(F)F)c(C#N)c3nc4ccccc4n23)cc1
pIC50 [5]: 4.60
selectivity ratio [6]: 17

pIC50 [1]: 5.62
Compound: CC(C)c1ccc(CNc2cc(C(F)(F)F)c(C#N)c3nc4ccccc4n23)cc1

Further lines, the molecule ahead of its results:

Compound: CC(Nc1cc(C(F)(F)F)c(C#N)c2nc3ccccc3n12)c1ccc(S(C)(=O)=O)cc1 (configuration not stated)
pIC50 [1]: < 5.57
pIC50 [2]: < 4.00

Compound: N#Cc1c(C(F)(F)F)cc(Nc2ccc(OC(F)(F)F)cc2)n2c1nc1cc(Cl)c(Cl)cc12
pIC50 [1]: < 5.71
pIC50 [2]: 4.49

Compound: N#Cc1c(C(F)(F)F)cc(Nc2cccc(OC(F)(F)F)c2)n2c1nc1ccccc12
pIC50 [1]: 6.41
pIC50 [3]: 6.64
Ratio IC50 [4]: 0.58

Compound: N#Cc1c(C(F)(F)F)cc(NCc2ccccn2)n2c1nc1ccccc12
pIC50 [1]: 5.94
pIC50 [3]: 5.79
Ratio IC50 [4]: 1.41
pIC50 [2]: < 4.00
pIC50 [5]: < 3.57
selectivity ratio [6]: > 234

Compound: CC(Nc1cc(C(F)(F)F)c(C#N)c2nc3cc(Cl)c(Cl)cc3n12)c1ccc(S(C)(=O)=O)cc1 (configuration not stated)
pIC50 [1]: 5.30
pIC50 [2]: 4.49

Compound: COC(=O)c1c(C(F)(F)F)cc(Nc2ccc(OC(F)(F)F)cc2)n2c1nc1ccccc12
pIC50 [1]: 5.26

Compound: N#Cc1c(C(F)(F)F)cc(NCc2ccc(F)cc2)n2c1nc1cc(Cl)c(Cl)cc12
pIC50 [1]: 6.36
pIC50 [3]: 6.55
Ratio IC50 [4]: 0.64
pIC50 [7]: 6.16
remaining at 0.5 h, 0.1 µM [8]: 72%
half-life at 0.1 µM [9]: 1.05 h
remaining at 0.5 h, 0.1 µM [10]: 102%
half-life at 0.1 µM [11]: > 2.5 h
pIC50 [5]: 4.89
selectivity ratio [6]: 30

Compound: CNC(=O)c1ccc(Nc2cc(C(F)(F)F)c(C#N)c3nc4ccccc4n23)cc1
pIC50 [1]: < 5.00

Compound: N#Cc1c(C(F)(F)F)cc(NCc2ccc(F)cc2)n2c1nc1cc(Cl)cc(Cl)c12
pIC50 [1]: 6.51
pIC50 [3]: 6.68
pIC50 [7]: 6.13
pIC50 [5]: 5.78

Compound: N#Cc1c(C(F)(F)F)cc(N2CCNCC2)n2c1nc1cc(Cl)c(Cl)cc12
pIC50 [1]: 5.09

Compound: N#Cc1c(C(F)(F)F)cc(NCc2ccc(F)cc2)n2c1nc1ccccc12
pIC50 [1]: 5.90
pIC50 [3]: 6.05
Ratio IC50 [4]: 0.7
pIC50 [12]: 6.05
pIC50 [5]: 4.35
selectivity ratio [6]: 35

Compound: N#Cc1ccc(S(=O)(=O)Nc2cc(C(F)(F)F)c(C#N)c3nc4cc(Cl)c(Cl)cc4n23)cc1
pIC50 [1]: 5.25
